Source: paper PMC3212727 (The Journal of Experimental Medicine, 2006)

Tests used:
[1] = tested on: TAP1-GFP in MelJuSo cells; assay: TAP mobility assay; assay type: cell-based, human; details: FRAP; for initial increase in intracellular peptides: measured 1 h after irradiation, Fig. 2A and unpublished data
Procedure, shortened: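 FRAP was run at 37°C on MelJuSo cells stably expressing TAP1-GFP, imaged 1 h after 4 Gy γ-irradiation. Some cells were pretreated with 10 μM lactacystin for 30 min, ATP-depleted with 0.05% NaAz plus […] 2-deoxyglucose for 30 min, or given cycloheximide. An ER spot was bleached at full laser power and recovery followed with an attenuated beam. Diffusion coefficient came from bleach-corrected recovery half-times: ≥3 experiments, mean ± SD.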

mTOR pathway [2] = assay: Biosynthetic labeling and immunoprecipitation of MHC molecules; assay type: cell-based, human; details: HLA-A2-GFP MelJuSo, 0, 10 or 20 Gy, 6 h, 10 nM rapamycin, 35S-methionine/cystein 1 h
mTOR pathway [3] = assay: Surface MHC class I expression of MelJuSo cells; assay type: cell-based, human; details: 25 Gy, 20 nM rapamycin, W6/32 flow cytometry, n = 4
Procedure, shortened: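 Human melanoma MelJuSo cells received 0–25 Gy γ-irradiation (137Cs, 0.75 Gy/min). They were cultured for the stated times with or without 20 nM rapamycin, stained for surface MHC class I with W6/32 and analysed by flow cytometry, with a background control lacking primary antibody. Mean fluorescence intensity was expressed relative to nonirradiated control cells.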

MC38 cells [4] = assay: H2-Kb expression of MC38 cells by flow cytometry; assay type: cell-based, mouse; details: MC38, 20 Gy, 24 h, 20 nM rapamycin; FITC mAb H-2Kb
Procedure, shortened: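 MC38 murine colon adenocarcinoma cells (H-2b) were γ-irradiated with 20 Gy (137Cs, 0.75 Gy/min) and cultured 24 h with or without 20 nM rapamycin. They were then stained with FITC-labelled anti-H-2Kb mAb and analysed by flow cytometry against an isotype control antibody. Percentage of positive cells and mean fluorescence intensity were reported.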

mTOR pathway [5] = assay: GFP expression of irradiated MelJuSo cells by flow cytometry; assay type: cell-based, human; details: 20 nM rapamycin
Procedure, shortened: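 MelJuSo cells stably transfected with EGFP in pcDNA3 (CMV promoter) received 0 or 25 Gy γ-irradiation (137Cs, 0.75 Gy/min), with or without 20 nM rapamycin. GFP fluorescence was read by flow cytometry at 0, 4 or 24 h after irradiation. n = 6, mean ± SD.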

MC38 cells [6] = assay: 111In release cytotoxicity assay with gp70-specific CTL; assay type: cell-based, mouse; details: 20 nM rapamycin 24 h, then 18 h with CTL

Structure (SMILES)	initial increase in intracellular peptides [1]	TAP activity in irradiated cells ([1]; pretreatment before irradiation, 4 Gy, measured 1 h later, n = 9)	translation of GFP-tagged and endogenous MHC class I molecules, H chains and MHC class II molecules (mTOR pathway [2])	MHC class I expression 4 h after irradiation (mTOR pathway [3]; 4 h)	radiation-induced increase in MHC class I expression 24 h after irradiation (mTOR pathway [3]; 24 h)	radiation-induced up-regulation of MHC class I expression (MC38 cells [4])	GFP expression in response to ionizing radiation (mTOR pathway [5]; MelJuSo-EGFP (CMV promoter), 25 Gy, 24 h, n = 6)	GFP expression in nonirradiated cells (mTOR pathway [5]; MelJuSo-EGFP, no radiation)	lysis of irradiated MC38 cells by gp70-specific CTL (MC38 cells [6]; 20 Gy, E:T 100:1 to 3.125:1)	CTL recognition of nonirradiated cells (MC38 cells [6]; MC38, no radiation)
C[C@@H]1C[C@@H]([C@H](O)CC2CC(=O)NC(=O)C2)C(=O)[C@@H](C)C1 [cycloheximide]	not inhibited	no effect on TAP activity	–	–	–	–	–	–	–	–
CO[C@H]1C[C@@H]2CC[C@@H](C)[C@@](O)(O2)C(=O)C(=O)N2CCCC[C@H]2C(=O)O[C@H]([C@H](C)C[C@@H]2CC[C@@H](O)[C@H](OC)C2)CC(=O)[C@H](C)/C=C(\C)[C@@H](O)[C@@H](OC)C(=O)[C@H](C)C[C@H](C)/C=C/C=C/C=C/1C [rapamycin]	not inhibited	–	inhibited	No effect	markedly reduced	can be inhibited	no increase in GFP expression	decreased GFP expression	enhanced lysis in a rapamycin-dependent fashion	no effect
